The record followed here is ChEMBL document CHEMBL4513216, “Probing the Open Global Health Chemical Diversity Library for Multistage-Active Starting Points for Next-Generation Antimalarials” (ACS Infect Dis, 2020).

This series in a line: Toxicity liver stage against HepG2, at 10uM. Format: cell-based. On the set-up: test concentration 10 uM, cell line HepG2-A16-CD81EGFP. Particulars: human, HepG2-A16-CD81EGFP cells; read-out: INHIBITION
A digest of the protocol:
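Uninfected HepG2-A16-CD81EGFP cells, 3 × 10^3 per well, 1536-well, plated on prespotted compound at 10 μM final, parasite-free screening media added to match infected plates; puromycin 10 μM positive, DMSO 0.5% negative; run in parallel with 48 h PbLuc assay at 37 °C, 5% CO2; viability by CellTiter-Glo luminescence, normalized to controls.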

Take `CCCN1CCN(C(=O)c2cc3ccccc3cn2)[C@H]2CS(=O)(=O)C[C@H]21`: the cytotoxicity at 10 µM was determined as 1.1%.
As for `COc1ccc2[nH]nc(CN3CCC(C(=O)N4CCCCC4)CC3)c2c1`, the figure is -2.03%; as for `CNc1cc(-c2cccc(CN)c2)c2cc[nH]c2n1`, -3.23%.
For `N#Cc1ncn(CC(=O)Cc2c(F)cccc2Cl)n1` the value was -1.45%; for `O=C(NCC(O)COc1ccc(C(F)(F)F)cc1)Nc1nncs1` (stereo unspecified), -14.2%.
In the case of `Cn1cc(CN2CCc3onc(C(=O)Nc4cccnc4)c3C2)cn1`, the cytotoxicity at 10 µM came out at 4.22%.
As for `Cc1noc(CNc2ccccc2C(=O)N2CCCC(O)C2)n1` (stereo unspecified), the cytotoxicity at 10 µM is -3.13%.
With `CO[C@@]1(C)C[C@@H](O)C12CCN(C(=O)c1ccccc1C(C)=O)CC2`, the cytotoxicity at 10 µM was 3.51%.
On to `CCN1CC(Oc2ccc(Cl)cc2)=NC(SCC(=O)c2ccccc2)=N1`, for which the cytotoxicity at 10 µM turned out to be 0.515%.
For `COc1cccc(CN2CCCCCC2c2cccs2)c1OC` (stereo unspecified), the cytotoxicity at 10 µM was 8.29%.
`Cc1noc(C(C)C)c1C(=O)NCC(c1cccs1)N(C)C` (stereo unspecified): the cytotoxicity at 10 µM is -14.5%.
As for `CN(C)C(=O)C1CCCN1CCCNC(=O)Cc1ccccc1F` (stereo unspecified), the figure is 0.646%.
Consider `Cc1ccc(C(CNC(=O)c2cc(=O)c3ccccc3[nH]2)N(C)C)cc1` (stereo unspecified), for which the cytotoxicity at 10 µM is -14.6%.
As for `CN(C)S(=O)(=O)N1CCN(C(=O)OC(C)(C)C)CC12CCCCC2`, the figure is 3.36%.
For `O=C(CCC1CCN(Cc2ncc[nH]2)CC1)Nc1ccccc1Cl` the value was -21.8%; for `COc1c(C2CCCN2CC(=O)N(C)Cc2ccco2)c(C)nn1C` (stereo unspecified), -3.13%; for `CN(Cc1nncn1C)c1nccc(C2CCCC2)n1`, -1.14%.
Turning to `Cc1nc([C@@H]2C[C@@H]3CCN(Cc4cnn(C)c4)C[C@H]3O2)sc1C`, the cytotoxicity at 10 µM is -3.49%.
On to `Cc1ccc(-c2ccnc(NCC3(N(C)C)CCOCC3)n2)c(C)n1`, for which the cytotoxicity at 10 µM was 13.1%.
As for `CS(=O)(=O)NCc1cc(=O)n2c(n1)CN(Cc1ccco1)CCC2`, the figure is 7.25%; as for `c1cc(C2CCN(c3cnccn3)CC2)ccn1`, 3.94%; as for `O=S(=O)(c1ccc(F)cc1)N1CCCn2cnc(CN3CCCC3)c2C1`, 7.78%.
In the case of `COC[C@@]12CCC[C@@H]1CN(C(=O)CN(C)C)C2`, the cytotoxicity at 10 µM worked out at 4.84%.
As for `O=C(NC1CCS(=O)(=O)C1)c1sccc1OC(F)F` (stereo unspecified), the cytotoxicity at 10 µM was -0.699%.
For the molecule `Cc1ccccc1-c1cc(C(=O)NCCN2CCCS2(=O)=O)[nH]n1`, the cytotoxicity at 10 µM was -12.9%.
For the molecule `Cc1cc(C(=O)Nc2ccc3c(ccn3CCN3CCOCC3)c2)on1`, the cytotoxicity at 10 µM worked out at 4.29%.
For the molecule `CN(C)c1ccc(CNc2cncc(-n3cccn3)n2)cc1`, the cytotoxicity at 10 µM was -7.31%.
As for `CCn1cc2c(n1)CN(S(=O)(=O)c1cccnc1)CC2COC` (stereo unspecified), the figure is 5.74%; as for `COc1c(C)cnc(CN2CCC(N(C)S(C)(=O)=O)CC2)c1C`, 0.141%.
As for `Cc1cnc(CN2C[C@H]3CC(Oc4ccccc4)C[C@H]3C2)cn1` (stereo partly specified), the figure is -24.3%; as for `OCc1csc(N2CCCC(COc3cccc(F)c3)C2)n1` (stereo unspecified), -0.176%.
For `Cc1cc(NCCN)nc(-c2ccccc2O)n1` the value was 7.61%; for `CN1CCN([C@@H]2CN(C(=O)CCOc3ccccc3)C[C@H]2O)CC1`, 1.17%.
As to `O=C(c1ccc2[nH]ccc2c1)N1CCn2cnc(COCC3CC3)c2C1`, the cytotoxicity at 10 µM was determined as 5.22%.
Take `Cc1ccc(C2(CN(C)Cc3c(C)nn(C)c3C)CCNCC2)nc1`: the cytotoxicity at 10 µM is -0.44%.
As for `c1cncc(CN2CCc3ncnc(C4CC4)c3CC2)c1`, the figure is -129%; as for `CCCN1CCC(N2CCC(Cn3cc(CC(C)O)nn3)CC2)CC1` (stereo unspecified), -1.89%; as for `CS(=O)(=O)NC[C@]12COC[C@H]1CN(CCc1ccccc1)C2`, 12.3%.
For the molecule `Cc1oc(-c2ccccc2)nc1CN1CCC(c2ccnn2C)CC1`, the cytotoxicity at 10 µM turned out to be 15.6%.
For `CCCn1cc(-c2cc(-c3c[nH]cn3)c(C#N)c(N)n2)c(C)n1` the value was 10.3%; for `Cc1noc(C2CCN(C(=O)CN(C)c3ccc(Cl)cn3)CC2)n1`, -6.98%.
For `NC(=O)CSCC(=O)N1CCc2cc(Cl)cc(Cl)c2C1` the value was 27.9%; for `O=C(CN1CCCC1=O)NCc1cccnc1Oc1ccc(F)c(F)c1`, 1.87%.
As to `N#Cc1ccc(SCCC(=O)NC(N)=O)cc1`, the cytotoxicity at 10 µM was -2.66%.
For `Cc1cccnc1CC(C)N(C)C(=O)c1ccoc1C` (stereo unspecified) the value was -12.6%; for `CC(c1ccc(Cl)cc1)N1CCN(CCNS(C)(=O)=O)CC1` (stereo unspecified), -15.3%; for `Cc1ccccc1Oc1ncccc1CNS(=O)(=O)N(C)C`, -4.09%.
As for `O=C(CC1CC1)N1CCCn2nnc(CNc3ncccn3)c2C1`, the figure is -0.802%; as for `Cc1cccc(C(=O)N(C)Cc2cc(Br)cs2)n1`, -5.1%; as for `Cc1noc(C)c1CC(=O)NCC(CC(C)C)N1CCOCC1` (stereo unspecified), -40.6%.
As for `N[C@@H]1c2ccccc2C2(CCN(c3ncccc3C(F)(F)F)CC2)[C@H]1O`, the figure is 0.106%; as for `COc1ccc2[nH]c3c(N(C)CC4OCCO4)ncnc3c2c1`, 36%.
Take `COc1ccc(CN2CCO[C@H]3CN(C4CCCC4)CC[C@H]3C2=O)cc1`: the cytotoxicity at 10 µM was -138%.
As for `Cc1cnn(C2CN(CC(=O)Nc3cccnc3)C2)c1`, the cytotoxicity at 10 µM is -8.11%.
As for `CN(C)C(C(=O)N1Cc2ccccc2C1)c1ccccc1F` (stereo unspecified), the figure is -1.91%; as for `CC(C)CS(=O)(=O)N1C[C@@H]2C[C@H](C(=O)N3CCCC3)[C@H](C1)O2`, 17%; as for `CCn1ccnc1CN1CCN(Cc2cccnc2)CC1C` (stereo unspecified), -0.191%.
As for `O=C1CCC2(CCNCC2)CN1CCCOc1cccnc1`, the cytotoxicity at 10 µM is -13.2%.
`Cn1ccnc(Nc2ccc3c(c2)CCN3C(=O)c2cccnc2)c1=O`: the cytotoxicity at 10 µM was -55%.
As for `COCCCS(=O)(=O)N1CCN(Cc2cccn2C)CC1`, the cytotoxicity at 10 µM was -9.53%.
For `Cc1ccc(-c2ccc(=O)n(CC(=O)Nc3nccs3)n2)cc1` the value was -10.2%; for `c1cncc(Cc2nnc3n2CCN(CC2CCCNC2)CC3)c1` (stereo unspecified), 2.1%.
In the case of `COc1cnc(N2CCCN(c3ccc(F)cc3)CC2)nc1`, the cytotoxicity at 10 µM was -10.6%.
For `COc1ccccc1C(=O)NC(c1ccccn1)C1CCC(CN)CC1` (stereo unspecified) the value was -12.8%; for `CC(C)c1noc(-c2ccc(NCCCC3CCOC3)nc2)n1` (stereo unspecified), -7.37%.
As for `Cn1c(CN2CCCCC2)nnc1C1CCCN(c2ccncc2F)C1` (stereo unspecified), the figure is -0.37%; as for `CC(C)OCCn1nnnc1Cc1ccc(Br)cc1`, -5.58%; as for `OC(COCc1ccc(Cl)cc1)CN1CCC(c2ccn[nH]2)CC1` (stereo unspecified), -7.21%.
As for `CC(C)CN(Cc1ccsc1)C(=O)CCCn1cncn1`, the figure is -47.9%.
As for `CCc1nnsc1C(=O)N1CCCC1c1c(C)nn(C)c1OC` (stereo unspecified), the cytotoxicity at 10 µM is -1.67%.
For `N#Cc1cccc(NC2CC(=O)N(CCc3ccc(F)cc3)C2)n1` (stereo unspecified) the value was -118%; for `CC(=O)N1CCCN(C(=O)NCc2ccc(-c3ccn[nH]3)cc2)CC1`, 0.322%.
For `CN(C)C(=O)CN1C[C@H]2CC[C@@H](C1)N(Cc1ccc(Cl)cc1Cl)C2` the value was -10.2%; for `CN(Cc1cc(C2CC2)on1)C(=O)CN1CC(c2ccccc2)CC1=O` (stereo unspecified), -6.72%.
As to `Cc1nc(-c2cc(C(=O)N3CCN(C)CC3)c3ccccn23)cn1C`, the cytotoxicity at 10 µM amounted to 8.73%.
Regarding `O=C(CN1CCc2cncnc2C1)NCCOc1cccc(Cl)c1`, the cytotoxicity at 10 µM was -6.88%.
In the case of `COCC1CC2(CCN(Cc3ccc(OC)cc3)CC2)CN1C(C)C` (stereo unspecified), the cytotoxicity at 10 µM is -3.68%.
As for `Cn1cc(C(C)(O)CNc2ccc(C(F)(F)F)cn2)cn1` (stereo unspecified), the figure is -44.3%; as for `CCNC(=O)NC1CCN(c2ccc(S(=O)(=O)CC)cc2)CC1`, 7.89%; as for `CC(C)c1noc(CN(C)C(=O)c2ccccc2-c2nc[nH]n2)n1`, 10.4%.
As for `O=S(=O)(C1CC1)N1CCC2(CCN(Cc3nccs3)CC2)CC1`, the figure is 7.67%; as for `Cc1ccc(C(=O)N2CCCCC2CNC(N)=O)s1` (stereo unspecified), -0.519%.
Take `CC(C)(C)n1c(NC(=O)CNC(=O)NC2CC2)nc2ccccc21`: the cytotoxicity at 10 µM is 4.23%.
On to `O=S1(=O)C[C@@H]2[C@H](C1)N(Cc1ccc3ccccc3c1)CCN2CC1CC1`, for which the cytotoxicity at 10 µM was 1.99%.
For `CCNC(=O)NCCc1csc(N2CCCC2)n1` the value was -4.63%; for `CC1COCCN1Cc1nc(-c2ccc(Br)s2)no1` (stereo unspecified), -2.45%.
For `CN1CCC2(CCN(S(=O)(=O)c3ccc(-c4cnco4)s3)CC2)C1` the value was -0.0395%.
On to `CCC(C)(CC(=O)OC)NCc1c(C)noc1C` (stereo unspecified), for which the cytotoxicity at 10 µM was -3.19%.
`N#Cc1cccc(CN2C[C@H](OCC3CCOCC3)[C@H]3COC[C@H]32)c1`: the cytotoxicity at 10 µM was -0.82%.
On to `O=C(CCC(F)(F)F)N1CCCC2(CCC(=O)N(CC3CC3)C2)C1` (stereo unspecified), for which the cytotoxicity at 10 µM is 7.4%.
With `N#Cc1cccnc1N1CCN(S(=O)(=O)NCc2ccccc2)CC1`, the cytotoxicity at 10 µM was 6.1%.
For `CSCc1cccc(S(=O)(=O)N2CCC(C)CC2)c1`, the cytotoxicity at 10 µM was determined as 13.1%.
As for `Cc1cc(NC(=O)c2nn(C3CCS(=O)(=O)C3)c3c2CCCC3)no1` (stereo unspecified), the figure is 3.85%; as for `Cc1nc(CN2CCC(CNC(=O)CCC3CCCC3)CC2)oc1C`, -1.29%.
For the molecule `CC(C)(C)c1ccc(S(=O)(=O)CCNC(=O)c2cnccn2)cc1`, the cytotoxicity at 10 µM came to 4.92%.
As for `Cc1ncnc2c1CCN(c1ccccn1)CC2`, the figure is -157%.
